Laboratory results as given in ChEMBL document CHEMBL4184297, “Discovery and validation of 2-styryl substituted benzoxazin-4-ones as a novel scaffold for rhomboid protease inhibitors” (Bioorg Med Chem Lett, 2018).
Changes are numbered by the printed parent chain. The source made the active and inactive calls. The rule behind the calls is not given here.

Experiments:
Escherichia coli [1] = assay: Inhibition of recombinant Escherichia coli N-terminal His-tagged rhomboid protease GlpG expressed in Escherichia coli C43(DE3) cells at 250 uM using gurken as substrate preincubated for 30 mins followed by substrate addition measured after 90 mins by SDS-PAGE analysis
[2] = Inhibition of recombinant Escherichia coli N-terminal His-tagged rhomboid protease GlpG expressed in Escherichia coli C43(DE3) cells using KSp53 as substrate incubated for 1 hr followed by substrate addition by fluorescence assay; conditions: in the assay text read “KSp35” for “KSp53”
In short: (§1)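 Started with 10 µM quenched fluorogenic peptide (KSp35 or KSp76). Fluorescence normalized to DMSO and plotted against log concentration; apparent IC50 from nonlinear regression.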

[3] = target: T1, Cathepsin G (Homo sapiens) (UniProt P08311); assay: Inhibition of human neutrophil cathepsin G at 10 uM using N-Succinyl-Ala-Ala-Pro-Phe-p-nitroanilide as substrate preincubated for 30 mins followed by substrate addition measured at 1 min time interval for 5 mins by fluorescence assay; conditions: in the assay text read “absorbance assay” for “fluorescence assay”
T1 sequence (whole entry): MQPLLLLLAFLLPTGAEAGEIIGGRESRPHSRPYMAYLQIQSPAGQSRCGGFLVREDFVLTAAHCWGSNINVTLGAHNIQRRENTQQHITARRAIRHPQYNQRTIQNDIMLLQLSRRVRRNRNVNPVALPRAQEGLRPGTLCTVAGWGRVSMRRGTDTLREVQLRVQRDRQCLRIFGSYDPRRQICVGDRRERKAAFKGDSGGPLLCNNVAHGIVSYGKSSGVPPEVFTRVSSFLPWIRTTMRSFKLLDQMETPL
In short: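 Compound or DMSO preincubated with 200 nM human neutrophil cathepsin G for 30 min at 37°C in 100 mM HEPES, 500 mM NaCl, pH 7.4. Started with Suc-AAPF-pNA (2 mM stock). Absorbance at 410 nm read every 1 min for 5 min. Initial slope gives velocity; % activity relative to DMSO.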

[4] = target: T2, Neutrophil elastase (Homo sapiens) (UniProt P08246); assay: Inhibition of human neutrophil elastase at 10 uM using N-Methoxysuccinyl-Ala-Ala-Pro-Val-p-nitroanilid as substrate preincubated for 20 mins followed by substrate addition measured at 1 min time interval for 5 mins by fluorescence assay
T2 sequence (whole entry): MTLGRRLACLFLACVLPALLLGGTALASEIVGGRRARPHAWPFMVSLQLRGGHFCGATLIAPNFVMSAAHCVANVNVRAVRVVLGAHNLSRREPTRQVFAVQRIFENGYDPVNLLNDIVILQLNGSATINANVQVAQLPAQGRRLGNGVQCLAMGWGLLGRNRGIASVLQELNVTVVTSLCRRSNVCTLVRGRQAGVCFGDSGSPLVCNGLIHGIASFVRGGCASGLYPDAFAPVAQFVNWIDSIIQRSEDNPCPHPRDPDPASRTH

Bos taurus = species on record: Bos taurus; assay: Inhibition of bovine pancreas trypsin at 10 uM using Z-Gly-Gly-Argaminomethylcoumarin as substrate preincubated for 30 mins followed by substrate addition measured at 1 min time interval for 5 mins by fluorescence assay
In short: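 Compound or DMSO preincubated with 10 nM bovine pancreatic trypsin in PBS for 30 min at 30°C. Started with Z-Gly-Gly-Arg-AMC (1 mM stock). AMC fluorescence (ex 340/em 440) read every 1 min for 5 min. Initial slope gives velocity; % activity = V inhibitor/V DMSO × 100.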

Chymotrypsinogen A = Chymotrypsinogen A (Bos taurus, UniProt P00766); assay: Inhibition of bovine pancreas alpha-chymotrypsin using KSp21 as substrate preincubated for 30 mins followed by substrate addition measured after 50 to 60 mins by fluorescence assay
Escherichia coli [5] = assay: (§2) Reversible inhibition of recombinant Escherichia coli N-terminal His-tagged rhomboid protease GlpG expressed in Escherichia coli C43(DE3) cells assessed as recovery of enzyme activity at 1 uM using KSp76 as substrate preincubated for 1 hr followed by substrate addition measured over 120 mins by rapid dilution based fluorescence assay
In short: (§3)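 Rapid-dilution recovery. Inhibitor preincubated 1 h with 0.4 µM GlpG in 20 mM HEPES-NaOH pH 7.4, 150 mM NaCl, 0.05% DDM, then diluted 100-fold into buffer with 10 µM KSp76. Fluorescence (ex 553/em 583) monitored continuously for 120 min.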

[6] = target: Chymotrypsinogen A (Bos taurus) (UniProt P00766); assay: Inhibition of bovine alpha-chymotrypsin at 250 uM using N-Succinyl-Ala-AlaPro-Phe-p-nitroanilide as substrate incubated for 30 mins followed by substrate addition measured over 5 mins by spectroscopic method
Escherichia coli [7] = assay: Binding affinity to wild type recombinant Escherichia coli rhomboid protease GlpG expressed in Escherichia coli C43(DE3) cells by electrospray mass spectrometric analysis
In short: (§4)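 GlpG (wild type or rhomboid mutants) expressed in E. coli C43(DE3) and purified, then reacted in vitro with compound or vehicle. Covalent adduct detected by electrospray mass spectrometry as an added peak with the expected mass shift over free enzyme. Two independent experiments.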

[8] = target: T3, Rhomboid protease GlpG (Escherichia coli (strain K12)) (UniProt P09391); assay: Binding affinity to recombinant Escherichia coli rhomboid protease GlpG His150 mutant expressed in Escherichia coli C43(DE3) cells by electrospray mass spectrometric analysis; in short: as §4
T3 sequence (whole entry): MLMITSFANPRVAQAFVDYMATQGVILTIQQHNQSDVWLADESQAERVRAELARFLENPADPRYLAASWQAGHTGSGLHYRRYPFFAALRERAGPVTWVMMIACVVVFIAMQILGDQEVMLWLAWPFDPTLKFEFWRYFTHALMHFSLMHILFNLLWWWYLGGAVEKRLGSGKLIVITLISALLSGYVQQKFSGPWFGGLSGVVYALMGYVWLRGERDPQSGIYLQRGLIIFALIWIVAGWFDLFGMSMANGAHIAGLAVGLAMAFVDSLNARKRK

Escherichia coli [9] = assay: as §2, with “at 50” for “at 1”; in short: as §3
[10] = system: T4, Rhomboid protease GlpG (Escherichia coli (strain K12)), P09391 [H254A]; assay: Binding affinity to recombinant Escherichia coli rhomboid protease GlpG H254A mutant expressed in Escherichia coli C43(DE3) cells by electrospray mass spectrometric analysis; in short: as §4
T4 sequence (whole entry): T3 sequence (whole entry) with H254A

[11] = system: T5, Rhomboid protease GlpG (Escherichia coli (strain K12)), P09391 [S201T]; assay: Binding affinity to recombinant Escherichia coli rhomboid protease GlpG S201T mutant expressed in Escherichia coli C43(DE3) cells by electrospray mass spectrometric analysis; in short: as §4
T5 sequence (whole entry): T3 sequence (whole entry) with S201T

[12] = Inhibition of recombinant Escherichia coli N-terminal His-tagged rhomboid protease GlpG expressed in Escherichia coli C43(DE3) cells using KSp76 as substrate incubated for 1 hr followed by substrate addition by fluorescence assay; in short: as §1
Escherichia coli [13] = assay: as §2, with “at 10” for “at 1”; in short: as §3

**Q.** For `O=c1oc(-c2ccc(F)cc2)nc2ccccc12`, which inhibition (Escherichia coli [1]) is on record?
**A.** inactive

**Q.** Which inhibition (Escherichia coli [1]) does the source give for `O=c1oc(-c2ccccc2F)nc2ccccc12` here?
**A.** inactive

**Q.** For `O=c1oc(-c2cccc(Br)c2)nc2ccccc12`, which inhibition (Escherichia coli [1]) is on record?
**A.** inactive

**Q.** With `O=c1oc(/C=C/c2ccc(F)c(F)c2)nc2ccccc12` as the compound, how does the inhibition (Escherichia coli [1]) read?
**A.** inactive

**Q.** With `CCC(=O)Oc1c(/C=C/c2nc3ccccc3c(=O)o2)cccc1OC` as the compound, how does the inhibition (Escherichia coli [1]) read?
**A.** inactive

**Q.** What does the source list for `COc1ccc(/C=C/c2nc3ccccc3c(=O)o2)cc1`?
**A.** inhibition (Escherichia coli [1]): Active; IC50 [2]: 48 µM; inhibition [3]: inactive; inhibition [4]: inactive; inhibition (Bos taurus): inactive

**Q.** For `COc1ccc(-c2nc3ccccc3c(=O)o2)cc1`, which inhibition (Escherichia coli [1]) is on record?
**A.** inactive

**Q.** Which inhibition (Escherichia coli [1]) does the source give for `O=c1oc(-c2ccco2)nc2ccccc12` here?
**A.** inactive

**Q.** Which IC50 (Chymotrypsinogen A) does the source give for `O=c1oc(Cl)c(Cl)c2ccccc12` here?
**A.** 3.5 µM

**Q.** And the inhibition [4]?
**A.** Active

**Q.** And the inhibition (Bos taurus)?
**A.** Active

**Q.** For `O=C1CC(c2ccccc2)N1C(=O)Oc1ccccc1` (configuration not stated), which inhibition (Escherichia coli [5]) is on record?
**A.** Active

**Q.** With `O=c1oc(-c2cccc(F)c2)nc2ccccc12` as the compound, how does the inhibition (Escherichia coli [1]) read?
**A.** inactive

**Q.** What does the source list for `O=c1oc(/C=C/c2ccccc2)nc2ccccc12`?
**A.** inhibition [6]: inactive; inhibition (Escherichia coli [1]): Active; Activity (Escherichia coli [7]): Active; IC50 [2]: 3.7 µM; inhibition [3]: Active; inhibition [4]: inactive; inhibition (Bos taurus): inactive

**Q.** Which Activity [8] does the source give for `O=c1oc(/C=C/c2ccccc2Cl)nc2ccccc12` here?
**A.** Active

**Q.** And the inhibition (Escherichia coli [9])?
**A.** Active

**Q.** And the inhibition [6]?
**A.** inactive

**Q.** What about the Activity [10] of the same compound?
**A.** inactive

**Q.** What about the inhibition (Escherichia coli [1]) of the same compound?
**A.** Active

**Q.** And the Activity (Escherichia coli [7])?
**A.** Active

**Q.** And the Activity [11]?
**A.** inactive

**Q.** What about the inhibition [3] of the same compound?
**A.** Active

**Q.** And the IC50 [12]?
**A.** 4.4 µM

**Q.** What about the inhibition [4] of the same compound?
**A.** inactive

**Q.** And the inhibition (Bos taurus)?
**A.** inactive

**Q.** For `COc1oc(=O)c2cc(N)ccc2c1Cl`, which inhibition (Escherichia coli [13]) is on record?
**A.** inactive

**Q.** Which inhibition (Escherichia coli [1]) does the source give for `O=c1oc(-c2ccccc2)nc2ccccc12` here?
**A.** inactive
